From PubChem BioAssay
A selection: hits, their analogues and other compounds. The true share with any hit is near 1.8%.
PME-1 primary = blocks human protein phosphatase methylesterase 1; Q9Y570; recombinant PME-1, FP-Rh probe fluorescence polarization; inhibition, % at 5.9 µM; 0.53% of 320,000 active; AID 2130;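 active means inhibition above the campaign mean of all compounds plus 3 SD, cut at about 26% in these data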;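 further: competitive labeling of PME-1 active site by serine hydrolase directed probe; inhibitors block probe labeling so polarization falls and inhibition rises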
Target sequence (Q9Y570 whole entry, looked up): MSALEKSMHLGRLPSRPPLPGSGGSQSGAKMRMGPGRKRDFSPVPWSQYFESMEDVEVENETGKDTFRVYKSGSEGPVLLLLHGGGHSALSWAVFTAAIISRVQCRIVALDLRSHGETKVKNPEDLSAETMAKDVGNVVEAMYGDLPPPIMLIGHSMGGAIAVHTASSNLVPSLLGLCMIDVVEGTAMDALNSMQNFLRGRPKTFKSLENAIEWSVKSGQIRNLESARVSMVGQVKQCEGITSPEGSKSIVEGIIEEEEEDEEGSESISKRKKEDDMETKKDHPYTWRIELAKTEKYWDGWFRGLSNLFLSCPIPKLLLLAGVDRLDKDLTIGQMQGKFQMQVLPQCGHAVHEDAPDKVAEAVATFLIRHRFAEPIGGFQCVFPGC
HTRA1 inhibitor = inhibitors of human serine peptidase HTRA1 | Q92743 | recombinant HTRA1, FP-rhodamine activity-based probe, fluorescence polarization | inhibition, % at 5.96 µM | 0.5% of 340,000 active | AID 504803; in the data active means inhibition above about 36%
SIAE primary = blocks human sialic acid acetylesterase; Q9HAT2; 0.69% of 370,000 active; SIAE FP-Rh probe binding, fluorescence polarization; inhibition, % at 9.66 µM; AID 1053197;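 active means inhibition above a cutoff: mean of compounds within the control limits plus 3 SD of those, cut at about 17% in these data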
Fam108B inh = counter-screen for RBBP9 inhibitors: inhibitors of mouse Fam108B; recombinant Fam108B, FP-Rh probe fluorescence polarization; inhibition, % at 9.51 µM; 0.33% of 300,000 active;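 active means inhibition above the screen mean inhibition plus 3 SD, computed separately per campaign, cut at about 18% in these data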;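 further: inhibitors lower polarization as less probe binds the enzyme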
ABHD4 inh = inhibitors of mouse ABHD4; purified mABHD4, FP-Rh probe fluorescence polarization; 0.54% of 370,000 active; inhibition, % at 8.92 µM; AID 720543; Q8VD66;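 active means inhibition exceeding the mean over every tested compound plus 3 SD, cut at about 30% in these data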
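Material: mouse ABHD4 enzyme, wild type; Benchmarks: S159A mutant high control, sample median low control; Buffer or medium: HEPES pH 7.0, NaCl, Pluronic buffer; Signal: fluorescence polarization; Read-out: percent inhibition of probe binding, normalized to plate controls; Timing: pre-incubation 45 min, probe exposure 60 min, at 25 °C; Dosing: 8.92 µM, single dose.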
TCR-CD3 inh = inhibitors of human TCR-CD3 interaction; TAMRA-labeled TCR probe fluorescence, biochemical; inhibition, % at 9.4 µM; 0.37% of 360,000 active; in the data active means inhibition above about 19%;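 further: recombinant mutant TCR 2C K166C tagged with TAMRA read by polarization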
mABHD4 conf = ABHD4 (mouse) inhibition, FP confirmation | shares compounds with ABHD4 inh | purified mABHD4, FP-Rh probe fluorescence polarization | inhibition, % at 8.92 µM | 55% of 1,800 active;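 active means mean inhibition across replicates above the hit cutoff set in the primary screen, cut at about 30% in these data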
Hits are given with their value; . = inactive; / = no result shown.

SMILES	PME-1 primary	HTRA1 inhibitor	SIAE primary	Fam108B inh	ABHD4 inh	TCR-CD3 inh	mABHD4 conf
Oc1cccc(-c2sc3ccccc3c2-c2ccc(OCCN3CCCCC3)cc2)c1	/	/	.	/	.	.	/
CCCCOc1ccc(CSC(=N)N)cc1Cl	.	.	.	.	38	.	.
Fc1ccc(CC2CCN(c3ncnc4sccc34)CC2)cc1	/	/	.	/	.	/	/
Cc1ccc(NC(=S)NNc2ccc([N+](=O)[O-])cc2S(=O)(=O)Nc2ccccc2C(=O)O)cc1C	48	.	.	.	46	.	85
Cc1nc(CSc2ccc(Cl)cc2)cc(N2CCOCC2)n1	.	.	.	.	.	.	/
O=C(COc1ccc2ccccc2c1)NNC(=O)Nc1ccccc1F	.	.	.	.	.	.	/
CCC(C)Sc1cc(-c2nc3cc(C)ccn3c2NC2CCCCC2)ccc1OC (configuration not stated)	/	.	.	/	31	.	67
CCOc1ccc2[nH]c3c(NCCC(C)C)ncnc3c2c1	/	.	.	/	39	.	39
Cc1cccc(OCCC(=O)Nc2ccc(N3CCOCC3)cc2N2CCOCC2)c1	.	.	.	/	35	.	.
COc1ccccc1N1C(=O)C2C(c3ccc(F)cc3)NN(C(=O)c3ccc(C)cc3)C2C1=O (configuration not stated)	.	.	.	.	34	.	.
CCc1nc2ccc(C(=O)NCCCN3CCCC3=O)cn2c1N(C)Cc1ccc(OC)cc1	/	/	.	/	.	.	/
CCCCNc1c(-c2ccc(-c3ccc(C(C)=O)cc3)c(OC)c2)nc2cc(C)ccn12	/	.	.	/	46	.	56
C/C(=N\NC(=O)c1ccccc1)c1cc2cc([N+](=O)[O-])ccc2oc1=O	.	.	.	.	.	.	/
c1ccc(-c2nc3ccccc3[nH]2)cc1	.	.	.	.	.	.	/
O=C(N/N=C/c1ccoc1)c1ccccc1Br	/	.	.	/	.	.	/
O=C(CN1C(=O)NC2(CCCCC2)C1=O)N1CCN(S(=O)(=O)/C=C/c2ccccc2)CC1	.	.	.	.	.	.	/
Cc1cccc(NC(=O)CN2C(=O)S/C(=C\c3ccc(O)c([N+](=O)[O-])c3)C2=O)c1	33	.	.	.	34	.	60
NS(=O)(=O)c1cccc(NC(=O)COC(=O)c2ccccc2C(=O)c2ccccc2)c1	.	.	.	/	.	.	/
O=C(CCCSc1ccccc1)Nc1nc(-c2ccccn2)cs1	.	.	.	.	.	.	/
O=C(NCC1CCCCC1)c1cc2ccccc2cc1O	.	.	.	.	.	.	/
S=C(c1ccc(-c2cccc(Cl)c2)o1)N1CCCCC1	.	.	.	.	.	.	/
CN1CC=C2C(C#N)=C(N)C(C#N)(C#N)[C@H](c3cccc(Cl)c3)C2C1 (some centres not stated)	.	.	.	.	31	.	.
O=C(CSc1nnc(-c2ccco2)o1)c1ccccc1	.	.	.	.	.	.	/
CCN(C(=S)NC(=O)c1ccco1)c1cccc2ccccc12	/	.	.	/	36	.	.
COC(=O)[C@]12C[C@H](CC(=O)N3CCSCC3)C(=O)N(Cc3ccc(Cl)cc3Cl)C1=C[C@H](C(C)(C)C)O[C@@H]2C	/	/	.	/	.	/	/
SMILES	PME-1 primary	HTRA1 inhibitor	SIAE primary	Fam108B inh	ABHD4 inh	TCR-CD3 inh	mABHD4 conf
Nc1sc2c(c1C(=O)NCCc1ccccc1)CCCC2	/	/	.	/	37	.	.
Cn1c(/C=C/c2ccc(Cl)cc2)nc2ccccc2c1=O	.	.	.	.	57	.	.
Cc1ccc(O)c(C=Nc2cc(C)ccc2O)c1	.	.	/	.	/	/	/
Cc1ccc(-n2c(SCC(=O)NN=Cc3ccc(-c4ccccc4)cc3)nnc2-c2ccccc2)cc1	/	/	.	/	.	/	/
O[C@H](COc1cccc(Cl)c1)CN1CCC(C(O)(c2ccccc2)c2ccccc2)CC1	/	/	.	/	.	/	/
CN(C)CCOC(=O)COc1ccc(Cl)cc1	.	.	.	.	62	.	.
Cc1cc(C(=O)OCC(=O)NC2CCCC2)c2ccccc2n1	/	.	.	/	.	.	/
Cc1cc(C)c(S(=O)(=O)N2CCN(c3ccccc3)CC2)c(C)c1	.	.	.	.	.	.	/
Cc1ccc(-n2nc(C)c3c2OC(N)=C(C#N)C3c2ccco2)cc1 (configuration not stated)	.	.	.	.	41	.	.
CCN(CC)S(=O)(=O)c1ccc(N2CCCC2)c(C(=O)OCC(=O)Nc2cc(C)on2)c1	.	.	.	.	45	.	61
Nc1ccc2cc3[nH]c4cc(N)ccc4c3nc2c1	/	.	.	/	36	.	72
CN(C)c1ccc(N=Nc2ccccc2C(=O)OCC(=O)NCC2CCCCC2)cc1	.	.	.	.	42	.	40
CN1C(=O)c2cccc3c(Cl)ccc(c23)C1=O	.	.	.	.	.	.	/
CC1(C)CC(=O)C2=C(C1)OC(N)=C(C#N)C2c1cc2c(cc1[N+](=O)[O-])OCO2 (configuration not stated)	.	.	.	.	34	.	.
O=C1S/C(=C\c2ccc(O)c([N+](=O)[O-])c2)C(=O)N1c1ccccc1Cl	.	.	.	.	55	.	44
Fc1ccc(-[n+]2nc(Nc3ccccc3)sc2-c2c(Cl)cccc2Cl)cc1	.	.	.	.	.	.	/
CCCOc1ccccc1-n1sc2c(c1=S)-c1cc(OC)cc3c1N(C(=O)C3=O)C2(C)C	.	.	.	.	35	.	60
CCCN1CCS(=O)(=O)N(Cc2cn(Cc3ccc(F)cc3)nn2)C(C(=O)OC)C1 (configuration not stated)	/	/	.	/	.	/	/
CCCCCCSc1ccc([C@@H]2[C@@H]3C(=O)N(C)C(=O)[C@@H]3[C@]3(C(=O)OC)CCCCN23)cc1OC	.	.	.	.	.	.	/
CN(C(=O)c1cn(C)c2ccccc12)c1ccc(Oc2cccnc2)cc1	/	/	.	/	.	.	/
COc1cccc(NC=C2C(=O)OC3(CCCCC3)OC2=O)c1	.	.	.	.	.	.	/
CCC(C)Sc1cc(-c2nc3ccccn3c2NC2CCCCC2)ccc1OC (configuration not stated)	.	.	.	.	47	.	45
COc1ccc(OC)c(NC(=O)Nc2nc(C(N)CCc3ccccc3)cs2)c1 (configuration not stated)	/	/	.	/	.	.	/
